Assay results as given in ChEMBL document CHEMBL5715938, “The protein kinase Cbeta-selective inhibitor, Enzastaurin (LY317615.HCl), suppresses signaling through the AKT pathway, induces apoptosis, and suppresses growth of human colon cancer and glioblastoma xenografts” (Cancer Res, 2005).
The source made the active and inactive calls. The rule behind the calls is not given here.

Target: Glycogen synthase kinase-3 beta (Homo sapiens) (UniProt P49841)
Test: Inhibition of GSK3beta phosphorylation at serine 9 residue in human HCT-116 cells at 1 micromol/L by Western blotting analysis
Assay type: cell-based
Details: dose 1.0 µmol/L, time <= 4.0 hrs
In short: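 Cultured tumor cells treated with 1 μmol/L drug; lysates in cell extraction buffer with protease inhibitors, western blotted with phospho-specific antibodies (pGSK3β Ser9, pAKT Thr308, phospho-ERK) alongside total GSK3β/AKT.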

Glycogen synthase kinase-3 beta (Homo sapiens), sequence (P49841 whole entry, looked up): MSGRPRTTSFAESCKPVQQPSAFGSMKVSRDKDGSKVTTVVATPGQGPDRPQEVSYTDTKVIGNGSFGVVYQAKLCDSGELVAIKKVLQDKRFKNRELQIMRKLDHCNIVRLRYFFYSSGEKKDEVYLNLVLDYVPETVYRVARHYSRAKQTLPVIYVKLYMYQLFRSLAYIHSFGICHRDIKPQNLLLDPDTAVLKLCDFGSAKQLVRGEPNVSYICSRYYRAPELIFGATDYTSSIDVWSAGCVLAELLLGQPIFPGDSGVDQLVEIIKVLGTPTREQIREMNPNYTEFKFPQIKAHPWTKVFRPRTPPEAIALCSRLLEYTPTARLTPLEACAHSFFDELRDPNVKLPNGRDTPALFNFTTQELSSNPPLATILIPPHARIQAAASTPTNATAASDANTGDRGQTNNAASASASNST

inhibition: Active
Structure (SMILES): CO[C@@H]1[C@H](N(C)C(=O)c2ccccc2)C[C@H]2O[C@]1(C)n1c3ccccc3c3c4c(c5c6ccccc6n2c5c31)C(=O)NC4
